{
  "source": "ChEMBL document CHEMBL5303300",
  "about": "“EUbOPEN Chemogenomics Library - Multiplex” (2023)",
  "key": {"[1]": {"test_system": "Fibroblast", "experiment": "Multiplex assay against human fibroblast", "assay_type": "toxicity, cell-based", "conditions": "number of replicates 2", "outline": "(§1)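 Hoechst33342, BioTracker Green Microtubule Cytoskeleton Dye, MitoTracker Red and Annexin V Alexa Fluor 680 were added to live cells at seeding, and imaging on a CQ1 microscope at 37°C and 5% CO2 followed compound addition. Gating by CellPathfinder machine learning separated cells into Hoechst high-intensity objects or normal cells, then normal cells into healthy, pyknosed or fragmented nuclei, then pyknosed cells into mitotic or apoptotic. Per cents of healthy-nucleus cells are reported for the tubulin, mitochondrial-mass and membrane-permeability phenotypes.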"}, "[2]": {"test_system": "U2OS", "experiment": "Multiplex assay against U2OS", "assay_type": "toxicity, cell-based", "conditions": "human, number of replicates 2", "outline": "as §1"}, "[3]": {"conditions": "24 h, 1 µM, compound concentration 1 uM"}, "[4]": {"conditions": "24 h, 10 µM, compound concentration 10 uM"}, "[5]": {"conditions": "48 h, 1 µM, compound concentration 1 uM"}, "[6]": {"conditions": "48 h, 10 µM, compound concentration 10 uM"}, "[7]": {"conditions": "12 h, 1 µM, compound concentration 1 uM"}, "[8]": {"conditions": "12 h, 10 µM, compound concentration 10 uM"}},
  "note": "“And” between values parts separate entries of the source, which are not always exact repeats. Equal values may be shown once.",
  "data": [
    {"smiles": "COc1c(OCCCN2CCOCC2)ccc2c1N=C(NC(=O)c1cnc(N)nc1)N1CCN=C21", "note": "[COPANLISIB]", "values": [
      {"measurement": "Population Fragmented Nuclei (%)", "setting": "[1]; [3]", "result": "14% and 8%"},
      {"measurement": "Population Healthy Nuclei (%)", "setting": "[1]; [3]", "result": "60% and 71%"},
      {"measurement": "Population Hoechst High Intensity Objects (%)", "setting": "[1]; [3]", "result": 0, "unit": "%"},
      {"measurement": "Population Membrane Permeable-Phenotype (%)", "setting": "[1]; [3]", "result": "2% and 5%"},
      {"measurement": "Population Mitochondria Different-Phenotype (%)", "setting": "[1]; [3]", "result": "1% and 2%"},
      {"measurement": "Population Mitotic Cells (%)", "setting": "[1]; [3]", "result": "51% and 42%"},
      {"measurement": "Population Normal (%)", "setting": "[1]; [3]", "result": 100, "unit": "%"},
      {"measurement": "Population Pyknosed Nuclei (%)", "setting": "[1]; [3]", "result": "25% and 20%"},
      {"measurement": "Population Tubulin-Different-Phenotype (%)", "setting": "[1]; [3]", "result": "2% and 5%"},
      {"measurement": "Total Cell Count", "setting": "[1]; [3]", "result": "155 and 165"},
      {"measurement": "Population Apoptotic (%)", "setting": "[1]; [4]", "result": "76% and 60%"},
      {"measurement": "Population Fragmented Nuclei (%)", "setting": "[1]; [4]", "result": "18% and 16%"},
      {"measurement": "Population Healthy Nuclei (%)", "setting": "[1]; [4]", "result": "63% and 72%"},
      {"measurement": "Population Hoechst High Intensity Objects (%)", "setting": "[1]; [4]", "result": 0, "unit": "%"},
      {"measurement": "Population Membrane Permeable-Phenotype (%)", "setting": "[1]; [4]", "result": "3% and 0%"},
      {"measurement": "Population Mitochondria Different-Phenotype (%)", "setting": "[1]; [4]", "result": "2% and 1%"},
      {"measurement": "Population Mitotic Cells (%)", "setting": "[1]; [4]", "result": "23% and 39%"},
      {"measurement": "Population Normal (%)", "setting": "[1]; [4]", "result": 100, "unit": "%"},
      {"measurement": "Population Pyknosed Nuclei (%)", "setting": "[1]; [4]", "result": "17% and 11%"},
      {"measurement": "Population Tubulin-Different-Phenotype (%)", "setting": "[1]; [4]", "result": "9% and 2%"},
      {"measurement": "Total Cell Count", "setting": "[1]; [4]", "result": "174 and 209"},
      {"measurement": "Population Apoptotic (%)", "setting": "[1]; [5]", "result": "73% and 57%"},
      {"measurement": "Population Fragmented Nuclei (%)", "setting": "[1]; [5]", "result": "7% and 14%"},
      {"measurement": "Population Healthy Nuclei (%)", "setting": "[1]; [5]", "result": "70% and 71%"},
      {"measurement": "Population Hoechst High Intensity Objects (%)", "setting": "[1]; [5]", "result": 0, "unit": "%"},
      {"measurement": "Population Membrane Permeable-Phenotype (%)", "setting": "[1]; [5]", "result": "6% and 10%"},
      {"measurement": "Population Mitochondria Different-Phenotype (%)", "setting": "[1]; [5]", "result": 0, "unit": "%"},
      {"measurement": "Population Mitotic Cells (%)", "setting": "[1]; [5]", "result": "26% and 42%"},
      {"measurement": "Population Normal (%)", "setting": "[1]; [5]", "result": 100, "unit": "%"},
      {"measurement": "Population Pyknosed Nuclei (%)", "setting": "[1]; [5]", "result": "21% and 14%"},
      {"measurement": "Population Tubulin-Different-Phenotype (%)", "setting": "[1]; [5]", "result": "2% and 3%"},
      {"measurement": "Total Cell Count", "setting": "[1]; [5]", "result": "140 and 176"},
      {"measurement": "Population Apoptotic (%)", "setting": "[1]; [6]", "result": "68% and 77%"},
      {"measurement": "Population Fragmented Nuclei (%)", "setting": "[1]; [6]", "result": "15% and 18%"},
      {"measurement": "Population Healthy Nuclei (%)", "setting": "[1]; [6]", "result": 70, "unit": "%"},
      {"measurement": "Population Hoechst High Intensity Objects (%)", "setting": "[1]; [6]", "result": "1% and 0%"},
      {"measurement": "Population Membrane Permeable-Phenotype (%)", "setting": "[1]; [6]", "result": "11% and 4%"},
      {"measurement": "Population Mitochondria Different-Phenotype (%)", "setting": "[1]; [6]", "result": "1% and 2%"},
      {"measurement": "Population Mitotic Cells (%)", "setting": "[1]; [6]", "result": "32% and 22%"},
      {"measurement": "Population Normal (%)", "setting": "[1]; [6]", "result": "98% and 100%"},
      {"measurement": "Population Pyknosed Nuclei (%)", "setting": "[1]; [6]", "result": "14% and 10%"},
      {"measurement": "Total Cell Count", "setting": "[1]; [6]", "result": "176 and 205"},
      {"measurement": "Population Apoptotic (%)", "setting": "[2]; [7]", "result": "100% and 76%"},
      {"measurement": "Population Healthy Nuclei (%)", "setting": "[2]; [7]", "result": "60% and 87%"},
      {"measurement": "Population Hoechst High Intensity Objects (%)", "setting": "[2]; [7]", "result": 0, "unit": "%"},
      {"measurement": "Population Membrane Permeable-Phenotype (%)", "setting": "[2]; [7]", "result": "0% and 2%"},
      {"measurement": "Population Mitochondria Different-Phenotype (%)", "setting": "[2]; [7]", "result": 0, "unit": "%"},
      {"measurement": "Population Mitotic Cells (%)", "setting": "[2]; [7]", "result": "0% and 23%"},
      {"measurement": "Population Normal (%)", "setting": "[2]; [7]", "result": 100, "unit": "%"},
      {"measurement": "Population Pyknosed Nuclei (%)", "setting": "[2]; [7]", "result": "4% and 7%"},
      {"measurement": "Population Tubulin-Different-Phenotype (%)", "setting": "[2]; [7]", "result": "93% and 90%"},
      {"measurement": "Population Apoptotic (%)", "setting": "[2]; [8]", "result": "100% and 76%"},
      {"measurement": "Population Healthy Nuclei (%)", "setting": "[2]; [8]", "result": "32% and 80%"},
      {"measurement": "Population Hoechst High Intensity Objects (%)", "setting": "[2]; [8]", "result": 0, "unit": "%"},
      {"measurement": "Population Mitochondria Different-Phenotype (%)", "setting": "[2]; [8]", "result": "10% and 1%"},
      {"measurement": "Population Mitotic Cells (%)", "setting": "[2]; [8]", "result": "0% and 24%"},
      {"measurement": "Population Normal (%)", "setting": "[2]; [8]", "result": 100, "unit": "%"},
      {"measurement": "Population Pyknosed Nuclei (%)", "setting": "[2]; [8]", "result": "16% and 15%"},
      {"measurement": "Population Tubulin-Different-Phenotype (%)", "setting": "[2]; [8]", "result": 80, "unit": "%"},
      {"measurement": "Population Apoptotic (%)", "setting": "[2]; [3]", "result": "100% and 70%"},
      {"measurement": "Population Healthy Nuclei (%)", "setting": "[2]; [3]", "result": "56% and 86%"},
      {"measurement": "Population Hoechst High Intensity Objects (%)", "setting": "[2]; [3]", "result": 0, "unit": "%"},
      {"measurement": "Population Membrane Permeable-Phenotype (%)", "setting": "[2]; [3]", "result": "0% and 2%"},
      {"measurement": "Population Mitochondria Different-Phenotype (%)", "setting": "[2]; [3]", "result": "0% and 1%"},
      {"measurement": "Population Normal (%)", "setting": "[2]; [3]", "result": 100, "unit": "%"},
      {"measurement": "Population Pyknosed Nuclei (%)", "setting": "[2]; [3]", "result": "8% and 10%"},
      {"measurement": "Population Tubulin-Different-Phenotype (%)", "setting": "[2]; [3]", "result": "100% and 89%"},
      {"measurement": "Population Apoptotic (%)", "setting": "[2]; [4]", "result": "50% and 64%"},
      {"measurement": "Population Hoechst High Intensity Objects (%)", "setting": "[2]; [4]", "result": "2% and 0%"},
      {"measurement": "Population Mitotic Cells (%)", "setting": "[2]; [4]", "result": "50% and 35%"},
      {"measurement": "Population Normal (%)", "setting": "[2]; [4]", "result": "97% and 100%"},
      {"measurement": "Population Pyknosed Nuclei (%)", "setting": "[2]; [4]", "result": 22, "unit": "%"},
      {"measurement": "Population Tubulin-Different-Phenotype (%)", "setting": "[2]; [4]", "result": "75% and 84%"},
      {"measurement": "Population Apoptotic (%)", "setting": "[2]; [5]", "result": "80% and 72%"},
      {"measurement": "Population Healthy Nuclei (%)", "setting": "[2]; [5]", "result": "41% and 88%"},
      {"measurement": "Population Hoechst High Intensity Objects (%)", "setting": "[2]; [5]", "result": "4% and 0%"},
      {"measurement": "Population Membrane Permeable-Phenotype (%)", "setting": "[2]; [5]", "result": "0% and 2%"},
      {"measurement": "Population Mitochondria Different-Phenotype (%)", "setting": "[2]; [5]", "result": "0% and 1%"},
      {"measurement": "Population Mitotic Cells (%)", "setting": "[2]; [5]", "result": "20% and 27%"},
      {"measurement": "Population Normal (%)", "setting": "[2]; [5]", "result": "96% and 99%"},
      {"measurement": "Population Pyknosed Nuclei (%)", "setting": "[2]; [5]", "result": "20% and 8%"},
      {"measurement": "Population Tubulin-Different-Phenotype (%)", "setting": "[2]; [5]", "result": "100% and 95%"},
      {"measurement": "Population Apoptotic (%)", "setting": "[2]; [6]", "result": "92% and 79%"},
      {"measurement": "Population Hoechst High Intensity Objects (%)", "setting": "[2]; [6]", "result": "0% and 1%"},
      {"measurement": "Population Mitochondria Different-Phenotype (%)", "setting": "[2]; [6]", "result": "0% and 3%"},
      {"measurement": "Population Mitotic Cells (%)", "setting": "[2]; [6]", "result": "7% and 20%"},
      {"measurement": "Population Normal (%)", "setting": "[2]; [6]", "result": "100% and 98%"},
      {"measurement": "Population Pyknosed Nuclei (%)", "setting": "[2]; [6]", "result": "34% and 35%"}
    ]}
  ]
}
